A selection: hits, their analogues and other compounds. The true share with any hit is near 2%.
APJ agonist = agonists of human APJ apelin receptor; CHO-K1 APJ PathHunter beta-arrestin, luminescence; 0% DMSO wells, 100% apelin; activation, % at 20 µM; actives 0.11% (n = 330,000); AID 2520;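 active = activation more than six SD over the plate average, tested at 20 µM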;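 also: 0% = DMSO alone and 100% = apelin-13 at 10 nM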
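assay system = CHO-K1 APJ beta-arrestin complementation cell line | input = cell density 1000 per well | dosing = compound 20 µM once, DMSO 1% | timing = compound 90 min 25 °C, reagent 1 h | measured by = luminescence from split beta-galactosidase complementation, Galacton Star/Emerald II substrate | read-out basis = APJ agonist activity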
CCR6 antag = blocks CCL20-driven beta-arrestin recruitment at human CCR6. CHO-K1 CCR6 PathHunter beta-arrestin, luminescence, CCL20-stimulated. inhibition, % at 20 µM. actives 0.49% (n = 340,000). AID 493098;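 active = compounds whose inhibition of the agonist-driven luminescence signal at 20 µM reaches about 50%, limit read from the data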;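 also: cells stimulated with CCL20 at 14 nM final; plate controls were DMSO with CCL20 for no effect and DMSO without agonist for full effect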
Target sequence (P51684 whole entry, looked up): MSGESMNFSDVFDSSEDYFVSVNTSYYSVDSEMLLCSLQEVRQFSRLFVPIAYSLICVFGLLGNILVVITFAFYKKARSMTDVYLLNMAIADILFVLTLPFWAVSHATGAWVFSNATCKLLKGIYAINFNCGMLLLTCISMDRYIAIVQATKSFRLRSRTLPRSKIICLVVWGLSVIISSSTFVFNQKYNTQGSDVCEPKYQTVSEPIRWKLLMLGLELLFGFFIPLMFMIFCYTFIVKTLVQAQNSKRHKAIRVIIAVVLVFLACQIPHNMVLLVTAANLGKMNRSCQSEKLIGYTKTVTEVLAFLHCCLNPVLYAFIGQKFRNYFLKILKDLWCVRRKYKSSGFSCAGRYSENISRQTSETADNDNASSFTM
EBI2 antag = antagonists of human EBI2 receptor; P32249; EBI2 beta-arrestin recruitment, luminescence, 7a,25-OHC stimulated; inhibition, % at 5 µM; actives 0.81% (n = 360,000); AID 651636; in the data active = inhibition above about 38%;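 also: enzyme fragment complementation signal reports receptor beta-arrestin coupling in cells; 0% = agonist plus DMSO wells and 100% = wells without agonist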
CXCR6 inh = CXCR6 (human) receptor inhibition; O00574; CHO-K1 PathHunter CXCR6 beta-arrestin, luminescence; inhibition, % at 20 µM; actives 0.36% (n = 360,000); AID 602244; in the data active = inhibition above about 34%, passing the limit was not always enough;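 also: antagonist mode with CXCL16 agonist at 10 nM final; 0% = 10 nM CXCL16 with DMSO and 100% = unstimulated wells without agonist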
FXN GAA850 act = increases GAA850 frataxin promoter reporter activity. HEK293 lucGAA850 FXN promoter luciferase reporter, 24 h; percent of 10 µM SAHA response. activation, % at 6 µM. actives 0.56% (n = 360,000);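 active = activation above the average of all compounds screened plus 3 SD, cutoff fixed separately per campaign, cut at about 7.5% in these data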;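 also: 0% = DMSO wells and 100% = 10 µM SAHA wells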
APJ antag = antagonists of human APJ apelin receptor; P35414; CHO-K1 APJ beta-arrestin complementation, luminescence; inhibition, % at 20 µM; actives 0.32% (n = 330,000); AID 2521;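 active = inhibition above about 40% at 20 µM, limit read from the data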;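 also: cells challenged with 10 nM apelin-13 agonist together with compound; plate controls were apelin-13 plus DMSO wells for no effect and DMSO wells lacking apelin-13 for full effect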
EBI2 conf = confirmation of human EBI2 receptor antagonists; inhibition, % at 5 µM; shares compounds with EBI2 antag; EBI2 beta-arrestin luminescence, 7a,25-OHC antagonism; actives 29% (n = 2,400); AID 651997;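 active = inhibition of at least 50%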
EBI2 ag = counter-screen for EBI2 antagonists: EBI2 agonist activity; AID 652000; activation, % at 5 µM; EBI2-expressing cells, agonist mode, luminescence, 60 min; 0% vehicle, 100% 7α,25-dihydroxycholesterol control; 2,400 tested, under 10 active; shares compounds with EBI2 antag;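 active = activation of at least 50%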
bGal counter = inhibits E. coli beta-galactosidase, counter-screen for EBI2 antagonists; shares compounds with EBI2 antag; actives 1% (n = 2,400); purified beta-galactosidase, luminescent Galacton Star, 15 min; inhibition, % at 5 µM; AID 652176;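 active = replicate-average signal at least 3 plate SD below neutral wells, shown as high inhibition, flagging enzyme-inhibiting false positives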;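 also: 0% = DMSO wells with enzyme and 100% = wells lacking enzyme; higher means stronger loss of beta-gal luminescence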
Starred values were filed as active, the others as inactive.

O=C(Nc1ccccn1)C(=O)Nc1ccccn1 was read as APJ agonist -4, CCR6 antag -2, EBI2 antag 9, CXCR6 inh -8, FXN GAA850 act 6 and APJ antag -12.
For Cc1ccc(F)cc1C(=O)N1CCCCC1c1cc(C(=O)Nc2ccccc2)no1 (centres undefined) the results were EBI2 antag 10, CXCR6 inh 2 and FXN GAA850 act -3.
For COc1cccc2sc(Nc3nc(-c4cc5ccccc5oc4=O)cs3)nc12 the results were CCR6 antag 24, EBI2 antag 46*, CXCR6 inh 15, FXN GAA850 act -3, EBI2 conf 20, EBI2 ag -1 and bGal counter -10.
For Cc1[nH]c2ccccc2c1/C=N/NS(=O)(=O)c1ccccc1 the results were APJ agonist -1, CCR6 antag 2, EBI2 antag 1, CXCR6 inh 0, FXN GAA850 act 0 and APJ antag -7.
Screening COCC(=O)N1CCC(Oc2ccc(C(=O)N3CCSCC3)cc2)CC1 returned APJ agonist -1, CCR6 antag -5, EBI2 antag 6, CXCR6 inh 7, FXN GAA850 act 3 and APJ antag 2.
For O=C(CN1C(=O)COc2ccccc21)N1CCN(C2CCCCC2)CC1 the results were APJ agonist 2, CCR6 antag -9, EBI2 antag -1, CXCR6 inh -6, FXN GAA850 act 0 and APJ antag -3.
Screening Cc1ccccc1Oc1nc2c(C)cccn2c(=O)c1/C=C(\C#N)C(=O)Nc1c(C)n(C)n(-c2ccccc2)c1=O returned APJ agonist -1, CCR6 antag 13, EBI2 antag 65*, CXCR6 inh -1, FXN GAA850 act 6, APJ antag -15, EBI2 conf 61*, EBI2 ag 1 and bGal counter 10.
Screening COc1ccc(C(=O)N/C(N)=N/c2nc3ccccc3o2)cc1 returned APJ agonist -1, CCR6 antag -8, EBI2 antag 10, CXCR6 inh -9, FXN GAA850 act 1 and APJ antag 6.
For COc1ccccc1N(C)S(=O)(=O)c1ccc(C(=O)NCc2ccccc2CN2CCCC2)cc1 the results were CCR6 antag 13, EBI2 antag 10, CXCR6 inh 6 and FXN GAA850 act 0.
`CC(=O)N1c2ccc(S(=O)(=O)NCC3CCC(C(=O)NCc4ccc(C)cc4)CC3)cc2CC1C` (centres undefined) gave APJ agonist 7, CCR6 antag 16, EBI2 antag 57*, CXCR6 inh 1, FXN GAA850 act 1, APJ antag 9, EBI2 conf 46, EBI2 ag 0 and bGal counter 7.
For CN(C)c1ccc(C(=O)C=Cc2ccc([N+](=O)[O-])cc2)cc1 the results were EBI2 antag 53*, CXCR6 inh -7, FXN GAA850 act 2, EBI2 conf 27, EBI2 ag 0 and bGal counter -8.
Nc1nc(NCc2ccccc2)nc(NCc2ccccc2)c1[N+](=O)[O-] was read as APJ agonist -4, CCR6 antag 5, EBI2 antag 0, CXCR6 inh 0, FXN GAA850 act 4 and APJ antag 1.
`OC[C@H]1O[C@@H](c2nc3ccc(-c4nc(-c5ccc(Br)cc5)no4)cc3[nH]2)C[C@@H]1O` gave EBI2 antag 14, CXCR6 inh 11 and FXN GAA850 act 2.

Bioassay records as filed in PubChem BioAssay.
